Test results reported in ChEMBL document CHEMBL1152672, “Side chain azasteroids and thiasteroids as sterol methyltransferase inhibitors in ergosterol biosynthesis” (2009).
In brackets after ≈: the same amount, converted by molar mass.

Columns and labels:
[1] = target: T1, Sterol 24-C-methyltransferase (Yarrowia lipolytica) (UniProt Q6C2D9); experiment: Inhibition of Yarrowia lipolytica 24-SMT assessed as dehydroergosterol-3-trimethylsilyl derivative at 0.2 ug/mL after 48 hrs by GC-MS analysis relative to untreated control; design: scale not given: the % may be the effect or the level left
T1 sequence (whole entry): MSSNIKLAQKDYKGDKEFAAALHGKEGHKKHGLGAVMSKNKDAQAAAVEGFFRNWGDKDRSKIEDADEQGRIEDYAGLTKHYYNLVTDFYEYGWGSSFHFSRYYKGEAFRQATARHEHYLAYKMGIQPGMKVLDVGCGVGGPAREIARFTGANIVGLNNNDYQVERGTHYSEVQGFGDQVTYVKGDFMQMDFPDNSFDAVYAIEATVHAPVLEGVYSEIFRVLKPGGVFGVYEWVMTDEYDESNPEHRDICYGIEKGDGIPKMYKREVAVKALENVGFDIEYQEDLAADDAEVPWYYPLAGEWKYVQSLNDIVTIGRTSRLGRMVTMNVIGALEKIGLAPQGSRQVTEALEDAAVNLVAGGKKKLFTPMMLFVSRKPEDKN
How it was run: (§1)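 Whole-cell sterol profiling. Y. lipolytica at 50,000 CFU/mL was exposed to compounds added from ethanol for 48 ± 2 h at 28 °C, and the MIC/2 and/or MIC/4 wells were used. Cells were pelleted and PBS-washed, then saponified in 1 M NaOH at 70 °C for 1 h. Sterols were extracted into TBME with a cholesterol internal standard and silylated to TMS ethers. GC-MS full scan, with each sterol given as % of total integrated quantifier-ion area.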

[2] = target: T1, Sterol 24-C-methyltransferase (Yarrowia lipolytica); experiment: Inhibition of Yarrowia lipolytica 24-SMT assessed as ergosterol-3-trimethylsilyl derivative level at 0.2 ug/mL after 48 hrs by GC-MS analysis relative to untreated control; design: scale not given: the % may be the effect or the level left; how it was run: as §1
[3] = target: T1, Sterol 24-C-methyltransferase (Yarrowia lipolytica); experiment: Inhibition of Yarrowia lipolytica 24-SMT assessed as lanosterol-3-trimethylsilyl derivative at 0.2 ug/mL after 48 hrs by GC-MS analysis relative to untreated control; design: scale not given: the % may be the effect or the level left; how it was run: as §1
Yarrowia lipolytica = experiment: Antimicrobial activity against Yarrowia lipolytica after 48 hrs; format: functional
How it was run: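 Broth dilution MIC per DIN 58940-84. Log-phase Y. lipolytica in yeast extract/peptone/glucose medium, counted against a 0.5 McFarland standard (A570) and seeded at 50,000 CFU/mL in 2 mL wells. Compounds added from ethanol; final concentrations 2 to 0.06125 µg/mL unless otherwise stated. Plates incubated 48 ± 2 h at 28 °C. MIC is the lowest concentration with no visible growth.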

[4] = target: T1, Sterol 24-C-methyltransferase (Yarrowia lipolytica); experiment: Inhibition of Yarrowia lipolytica 24-SMT assessed as 14-alpha-methylergosta-8,24(28)-dien-3beta,6alpha-di-trimethylsilyl derivative at 0.2 ug/mL after 48 hrs by GC-MS analysis relative to untreated control; design: scale not given: the % may be the effect or the level left
How it was run: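 Y. lipolytica whole cells, inoculated at 50,000 CFU/mL in yeast extract/peptone/glucose medium, exposed to compound (ethanol solution, 10 µL per 2 mL well), 48 ± 2 h, 28 °C. Wells at MIC/2 and/or MIC/4 pelleted, saponified in 1 M NaOH at 70 °C for 1 h, extracted with TBME and silylated. GC–MS with cholesterol internal standard. Each sterol given as percent of total integrated area; ethanol-only wells as control.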

[5] = target: T1, Sterol 24-C-methyltransferase (Yarrowia lipolytica); experiment: Inhibition of Yarrowia lipolytica 24-SMT assessed as cholesta-7,24-dien-3-trimethylsilyl derivative at 1 ug/mL after 48 hrs by GC-MS analysis relative to untreated control; design: scale not given: the % may be the effect or the level left; how it was run: as §1
[6] = target: T1, Sterol 24-C-methyltransferase (Yarrowia lipolytica); experiment: Inhibition of Yarrowia lipolytica 24-SMT assessed as dehydroergosterol-3-trimethylsilyl derivative at 2 ug/mL after 48 hrs by GC-MS analysis relative to untreated control; design: scale not given: the % may be the effect or the level left; how it was run: as §1
[7] = target: T1, Sterol 24-C-methyltransferase (Yarrowia lipolytica); experiment: Inhibition of Yarrowia lipolytica 24-sterol C-methyltransferase assessed as ergosterol-3-trimethylsilyl derivative level at 1 ug/mL after 48 hrs by GC-MS analysis relative to untreated control; design: scale not given: the % may be the effect or the level left; how it was run: as §1
[8] = target: T1, Sterol 24-C-methyltransferase (Yarrowia lipolytica); experiment: Inhibition of Yarrowia lipolytica 24-SMT assessed as cholesta-5,7,24-trien-3-trimethylsilyl derivative at 2 ug/mL after 48 hrs by GC-MS analysis relative to untreated control; design: scale not given: the % may be the effect or the level left; how it was run: as §1
[9] = target: T1, Sterol 24-C-methyltransferase (Yarrowia lipolytica); experiment: Inhibition of Yarrowia lipolytica 24-sterol C-methyltransferase assessed as ergosterol-3-trimethylsilyl derivative level at 2 ug/mL after 48 hrs by GC-MS analysis relative to untreated control; design: scale not given: the % may be the effect or the level left; how it was run: as §1
[10] = target: T1, Sterol 24-C-methyltransferase (Yarrowia lipolytica); experiment: Inhibition of Yarrowia lipolytica 24-SMT assessed as dehydroergosterol-3-trimethylsilyl derivative at 1 ug/mL after 48 hrs by GC-MS analysis relative to untreated control; design: scale not given: the % may be the effect or the level left; how it was run: as §1
[11] = target: T1, Sterol 24-C-methyltransferase (Yarrowia lipolytica); experiment: Inhibition of Yarrowia lipolytica 24-SMT assessed as zymosterol-3-trimethylsilyl derivative level at 2 ug/mL after 48 hrs by GC-MS analysis relative to untreated control; design: scale not given: the % may be the effect or the level left; how it was run: as §1
[12] = target: T1, Sterol 24-C-methyltransferase (Yarrowia lipolytica); experiment: Inhibition of Yarrowia lipolytica 24-SMT assessed as 5-dehydroepisterol-3-trimethylsilyl derivative at 1 ug/mL after 48 hrs by GC-MS analysis relative to untreated control; design: scale not given: the % may be the effect or the level left; how it was run: as §1
[13] = target: T1, Sterol 24-C-methyltransferase (Yarrowia lipolytica); experiment: Inhibition of Yarrowia lipolytica 24-SMT assessed as cholesta-7,24-dien-3-trimethylsilyl derivative at 2 ug/mL after 48 hrs by GC-MS analysis relative to untreated control; design: scale not given: the % may be the effect or the level left; how it was run: as §1
[14] = target: T1, Sterol 24-C-methyltransferase (Yarrowia lipolytica); experiment: Inhibition of Yarrowia lipolytica 24-sterol C-methyltransferase assessed as cholesta-5,7,24-trien-3-trimethylsilyl derivative at 1 ug/mL after 48 hrs by GC-MS analysis relative to untreated control; design: scale not given: the % may be the effect or the level left; how it was run: as §1
[15] = target: T1, Sterol 24-C-methyltransferase (Yarrowia lipolytica); experiment: Inhibition of Yarrowia lipolytica 24-SMT assessed as 5-dehydroepisterol-3-trimethylsilyl derivative at 2 ug/mL after 48 hrs by GC-MS analysis relative to untreated control; design: scale not given: the % may be the effect or the level left; how it was run: as §1

Row | Structure (SMILES) | Activity [1] [%] | Activity [2] [%] | Activity [3] [%] | MIC (Yarrowia lipolytica) [µg/mL] | Activity [4] [%] | Activity [5] [%] | Activity [6] [%] | Activity [7] [%] | Activity [8] [%] | Activity [9] [%] | Activity [10] [%] | Activity [11] [%] | Activity [12] [%] | Activity [13] [%] | Activity [14] [%] | Activity [15] [%]
1 | CC(=O)N1CCN(c2ccc(OCC3COC(Cn4ccnc4)(c4ccc(Cl)cc4Cl)O3)cc2)CC1 (configuration not stated) [KETOCONAZOLE] | 59.1 | 9.6 | 28.9 | 0.5 (≈ 0.941 µM) | 2.4 | – | – | – | – | – | – | – | – | – | – | –
2 | C[C@H](CNCCN1CCCC1)[C@H]1CC[C@H]2C3=CC[C@H]4C[C@@H](O)CC[C@]4(C)[C@H]3CC[C@]12C | – | – | – | > 2 | – | 3.6 | 40.1 | 1.7 | 46.6 | 3.3 | 65.4 | 0.4 | 4.8 | 6 | 24.3 | 3.6
